An excerpt weighted towards active compounds, which were near 4.3% of everything screened.
WT yeast gro inh: growth inhibition of WT strain, primary screen, mitochondrial fusion inhibitor project, WT and mutant strains, chemical genetic | mitochondrial fusion phenotypic screen | inhibition, % at 10 µM | 190,000 tested, 2.1% active | AID 1362, 2008; in the data active = inhibition above about 58%; tested in S. cerevisiae
Yeast growth inh: growth inhibitors of yeast BB579 in restrictive medium, primary screen, yeast lifespan-shortening project, S. cerevisiae; OD615, 48 h; inhibition, % at 10 µM; 140,000 tested, 0.51% active; AID 804, 2007;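 active = inhibition above a set limit, 3 SD over the mean compound inhibition, cut at about 44% in these data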
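Test system: DeaD yeast strain BB579 / Buffer or medium: restrictive glucose-based CSMM-D medium / Doses: single 10 µM dose / Schedule: 4 h cell preincubation, 48 h compound exposure, 30 °C humidified / Technique: culture absorbance at 615 nm / Controls: amphotericin B positive control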
RAM network inh: inhibitors of the yeast RAM network, primary screen, dse1pr::URA3 reporter, 5-FOA selection | S. cerevisiae dse1pr::URA3 reporter, 5-FOA growth OD615, 2 d; analog-sensitive cbk1-as2 kinase mutant strain | inhibition, % at 50 µM | 190,000 tested, 1.8% active | AID 868, 2007;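 active = inhibition above a set limit, 3 SD over mean compound inhibition, cut at about 8.4% in these data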;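 also: 0% = DMSO-only wells with no growth and 100% = 10 µM 1-NA-PP1 full growth; inhibition rescues growth on 5-FOA so higher OD means more RAM inhibition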
Yeast lifespan up: compounds extending yeast replicative lifespan, primary screen, S. cerevisiae, OD615 | AID 775, 2007 | 130,000 tested, 0.68% active | inhibition of the nicotinamide effect, % at 10 µM | S. cerevisiae growth with nicotinamide; deaD strain in restrictive glucose medium;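 active = inhibition above a set limit, placed 3 SD over the median of all compounds, cut at about 26% in these data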;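 also: 0% = nicotinamide-treated wells and 100% = cells grown without nicotinamide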
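Test system – modified budding yeast, DeaD strain · Compound – single dose 10 µM compound, 0.25% DMSO · Times – culture preincubation 4 h, compound exposure 48 h, both 30 °C · Detection – optical density (absorbance) at 615 nm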
* = called active by the depositor; nt = no result shown.

SMILES	WT yeast gro inh	Yeast growth inh	RAM network inh	Yeast lifespan up
CC(C)c1nc(N2CCCC2)c(C#N)c2c1CCCC2	70*	-11	1	-5
COc1ccc(N=C2S/C(=C\c3ccc(C)o3)C(=O)N2CC(C)C)cc1	9	-12	11*	54
Cc1noc(C)c1COC(=O)c1ccc(S(=O)(=O)N2CCCCC2)cc1	8	nt	3	nt
Cc1cccc(NCC(=O)N/N=C\c2cccc(Oc3ccccc3)c2)c1	16	-25	3	-2
C(=N\Nc1nc(N2CCCCC2)nc(N2CCCCC2)n1)/c1c[nH]c2ccccc12	63*	nt	0	nt
N/C(=N/O)c1ccccc1N1CCC(Cc2ccccc2)CC1	70*	nt	0	nt
O=C(CN(C1CC1)S(=O)(=O)c1ccc(S(=O)(=O)NC2CCCCC2)cc1)Nc1ccccc1	15	-18	2	-20
Cc1ccc(S(=O)(=O)N2CCCC2C(=O)O)cc1 (centres undefined)	26	-82	1	-3
COc1cc(NC(=O)c2cccc(Cl)c2)ccc1NC(=O)c1cccs1	10	nt	9.3*	nt
CC(=O)n1cc(C(C[N+](=O)[O-])SCCN)c2ccccc21 (centres undefined)	23	73*	-2	-19
O=C(O)/C=C/c1cnc2ccccc2c1	-5	nt	0	nt
CC(C)OCCCNS(=O)(=O)c1ccc2ccccc2c1	7	-41	-1	108*
Cc1ccc(Oc2ccc(Cl)cc2NC(=O)c2ccc(F)cc2F)cc1	13	-30	8.9*	6
CCCCNC(=O)/C(C#N)=C/c1cccnc1	15	-2	4	46*
CC(=O)Nc1ccc(OCC(O)Cn2c3ccccc3c3ccccc32)c(C)c1 (centres undefined)	5	-52	7	-3
COc1ccc(/C=C2\N=C(SC)N(c3ccccc3OC)C2=O)cc1	12	nt	8.4*	nt
O=C(COC(=O)C1(c2ccc(F)cc2)CCCC1)Nc1ncc(C(F)(F)F)cc1Cl	56	-42	7	2
Cc1ccc(SCCC(=O)Nc2cccc(N(C)S(C)(=O)=O)c2)cc1	-3	-36	1	-12
O=C(c1cccs1)n1nc(-c2ccco2)nc1SCc1ccccc1	8	-42	10*	-5
CC(C)(C)C1CCC(=NOC(=O)c2ccc(F)cc2)CC1 (centres undefined)	98*	nt	-2	nt
CCCCCOc1ccc(C2C(C(C)=O)=C(C)Nc3ncnn32)cc1OC (centres undefined)	3	-16	6	3
CCOC(=O)c1sc(=S)n(-c2cc(F)ccc2F)c1N	12	45*	0	-10
COCCN1Cc2cccc(C(=O)NC3CCCCCC3)c2C1=O	71*	-22	0	5
CCCCOc1ccc(-c2nnn(CC(=O)Nc3ncc(CC(=O)OCC)s3)n2)cc1	17	-68	9.3*	-2
COc1ccc(C(=O)Nc2cc(OC)c(Cl)cc2Cl)cc1	-19	nt	5	nt
SMILES	WT yeast gro inh	Yeast growth inh	RAM network inh	Yeast lifespan up
Cc1ccc(S(=O)(=O)N(CC(O)CN2C(=O)NC(C)(C)C2=O)c2ccccc2)cc1 (centres undefined)	3	-19	2	-8
O=C(NCc1ccc(F)cc1)c1nc(-c2cccs2)no1	29	nt	8.5*	nt
Cc1ccc(CNCC(=O)Nc2cccc(S(=O)(=O)NC3=NCCCCC3)c2)cc1	-5	nt	3	nt
CCCN(CC1CC1)C(=O)COC(=O)c1ccc2c(c1)C(=O)N(c1ccc(OCC)cc1)C2=O	-11	nt	11*	nt
Cc1ccc(C(=O)NCc2ccc(N3CCN(C(=O)OC(C)(C)C)CC3)cc2)cc1	61*	-26	2	-22
CC(C)(C)NC(=O)c1nc2nc(-c3ccccc3)cc(C(F)(F)F)n2n1	-15	-24	0	-1
O=c1c2cn[nH]c2nc(SCc2ccccc2F)n1-c1ccc(Br)cc1	79*	-67	4	-2
O=C(O)C1SCCN1S(=O)(=O)c1ccc(N=NN2CCOCC2)cc1 (centres undefined)	3	nt	-1	nt
O=S(=O)(c1ccc(Cl)s1)N1CCC(Cc2ccccc2)CC1	37	-10	8.9*	-8
Cc1nc(-c2ccccc2)sc1-c1nc(-c2ccncc2)ncc1S(=O)(=O)c1ccccc1	78*	-50	1	-13
Cc1ccccc1C(=O)Oc1ccc(Sc2ccc(O)cc2)cc1	87*	-80	11*	-14
CSc1cccc(NC(=O)C2CCN(C(=O)c3ccccc3C)CC2)c1	3	-21	2	-4
O=C(c1ccccc1Oc1ccc(C(F)(F)F)cc1[N+](=O)[O-])N1CCOCC1	1	-9	-1	4
Cc1ccccc1NC(=O)CSc1ccsc1[N+](=O)[O-]	7	-17	3	0
Cc1nc(Nc2ccc(Cl)cc2Cl)sc1C(=O)Nc1ccccc1	71*	-30	0	-5
O=C(Nc1ccc2c(c1)OCO2)c1ccccc1SCC(=O)N1CCCC1	65*	-46	0	-25
Cc1cc(C)cc(N(C(=O)c2csnn2)C(C(=O)NC(C)(C)C)c2cccnc2)c1 (centres undefined)	19	nt	1	nt
CCCOc1ccc(CNCCCOCC)cc1OC	-1	nt	1	nt
Cc1[nH]nc2c1C(c1cccs1)C1=C(CC(C)(C)CC1=O)N2 (centres undefined)	1	nt	0	nt
COc1cc(/C=C2/SC(=S)N(c3ccccc3)C2=O)ccc1Oc1nc(N2CCOCC2)nc(N2CCOCC2)n1	5	-44	9.3*	-1
CC(C)c1ccc(S(=O)(=O)c2ccc(NN)cc2)cc1	69*	nt	2	nt
C=CC[n+]1c(/C=C2\C=Cc3cc(C)ccc3N2CC)ccc2ccccc21	79	nt	2	nt
CCOC(=O)/C=c1\s/c(=C\c2ccc3cc(OC)ccc3c2)c(=O)n1CC(=O)NCc1ccc2c(c1)OCO2	7	nt	2	nt
CC(C)(C)C1=NN(C(=O)c2ccccc2)C(O)(C(C)(C)C)C1 (centres undefined)	8	-16	10*	-2
CNC(=S)N1CCN(c2ccc([N+](=O)[O-])cc2)CC1	67*	-34	0	-27
SMILES	WT yeast gro inh	Yeast growth inh	RAM network inh	Yeast lifespan up
COCC(=O)N(C)c1nnc(-c2cnccn2)s1	2	-20	1	-1
COC(=O)c1c(NC(C)=O)sc2c1CCCC2	0	-49	1	30
Cc1nnc(SCc2cc(=O)[nH]c(/N=C(\N)Nc3ccccc3Sc3ccccc3)n2)s1	4	nt	9.0*	nt
Cc1cc2ncn(CC3CC3(Cl)Cl)c2cc1C (centres undefined)	21	nt	0	nt
CCCCCC(=O)NNC(=S)NC(=O)c1ccc([N+](=O)[O-])cc1	62*	nt	-1	nt
O=C(CSc1nnc(SCc2ccccc2)s1)NNC(=S)Nc1ccccc1	-8	-34	10*	1
O=C(CCCC(=O)N(CC(=O)NC1CCCC1)Cc1ccc2c(c1)OCO2)Nc1ccccn1	-22	-30	1	11
Clc1ccc(CSc2nnc(CNc3cccc(Cl)c3)o2)cc1	81*	-67	6	-5
